Results from different studies.
Protocols differ between the studies behind these lines.
Target: Serine/threonine-protein kinase DCLK2 (DCLK2, Homo sapiens, UniProt Q8N568)
One construct used (Q8N568 1-766): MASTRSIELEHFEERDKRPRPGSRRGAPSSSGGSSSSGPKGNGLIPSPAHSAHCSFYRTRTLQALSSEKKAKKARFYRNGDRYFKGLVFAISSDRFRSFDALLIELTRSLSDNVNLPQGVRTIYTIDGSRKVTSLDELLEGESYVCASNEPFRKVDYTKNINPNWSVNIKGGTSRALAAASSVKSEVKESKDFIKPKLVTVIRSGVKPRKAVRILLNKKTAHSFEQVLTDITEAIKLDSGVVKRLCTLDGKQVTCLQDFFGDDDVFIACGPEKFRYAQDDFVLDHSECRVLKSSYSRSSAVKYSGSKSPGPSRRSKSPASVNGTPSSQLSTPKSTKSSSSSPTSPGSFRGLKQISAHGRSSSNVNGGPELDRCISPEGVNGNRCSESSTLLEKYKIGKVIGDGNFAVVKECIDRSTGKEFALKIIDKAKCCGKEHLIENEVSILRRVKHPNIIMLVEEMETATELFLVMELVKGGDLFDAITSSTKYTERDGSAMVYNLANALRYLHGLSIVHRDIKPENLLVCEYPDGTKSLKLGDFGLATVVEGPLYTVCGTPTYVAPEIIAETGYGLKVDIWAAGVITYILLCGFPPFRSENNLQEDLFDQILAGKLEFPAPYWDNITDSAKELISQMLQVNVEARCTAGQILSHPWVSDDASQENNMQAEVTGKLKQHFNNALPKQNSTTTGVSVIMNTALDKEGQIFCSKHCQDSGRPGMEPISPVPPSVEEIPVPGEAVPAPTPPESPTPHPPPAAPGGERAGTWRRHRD

SMILES	observed	method	concentration	remaining binding
CO[C@@H](C)c1c(Nc2ccc([C@@H](N(C)C(=O)C3CCS(=O)(=O)CC3)C(F)(F)F)cc2)cnc2cc(Cl)nn12	cell-free assay	competition with immobilised ligand	1 µM	95%
Cc1cnc(Nc2ccc(C(=O)N3CCC(N4CCCC4)CC3)cc2)nc1-c1cc2ccccc2s1	binding	competition with immobilised ligand	1 µM	100%
COc1ccnn2ncc(-c3ccnc(N(C)C)n3)c12	binding		1 µM	100%
NS(=O)(=O)c1cc(NC(=O)Cc2ccccc2)ccc1Oc1cccc(Cl)c1	cell-free assay	competition with immobilised ligand	1 µM	99%
O=C(c1ccc(Nc2nccc(-c3cc4ccccc4s3)n2)cc1)N1CCC(N2CCCC2)CC1	binding	competition with immobilised ligand	1 µM	97%
Cn1nc(C(F)(F)F)cc1-c1cnc(N2CCc3cc(S(=O)(=O)Nc4c(F)cc(Cl)cc4F)cc(N4CCCC4=O)c32)nc1	cell-free assay	competition with immobilised ligand	1 µM	100%
Nc1ncc2c(n1)-c1c([nH]c3ccc(C#CC4CC4)cc13)CCCC2	binding	competition with immobilised ligand	1 µM	89%
CCOC(=O)c1cc2cc(-c3cc(C(=O)NCc4ccc(C(=O)O)cc4)nn3C)ccc2[nH]1	cell-free assay	competition with immobilised ligand	0.1 µM	100%
CN(c1nccc(-c2cnn3ncccc23)n1)C1CC1	binding		1 µM	100%
CCN1CCN(Cc2ccc(C(=O)Nc3ccc(C)c(Oc4ccc5c(c4)CC(=O)N5)c3)cc2C(F)(F)F)CC1	binding	competition with immobilised ligand	1 µM	92%
COc1ncc2cc3ccccc3nc2c1C#N	cell-free assay	competition with immobilised ligand	5 µM	94%
COc1cc(C(=O)N2CCC(N3CCN(C)CC3)CC2)ccc1Nc1ncc2c(n1)N(C)c1ccccc1C(=O)N2C	binding	competition with immobilised ligand	10 µM	0.45%
CNC(=O)[C@@H]1CC[C@@H](n2c(-c3ccc4cnccc4c3)nc3ccc(C(=O)NCc4cccc(C(N)=O)c4)cc32)C1	binding	competition with immobilised ligand	1 µM	100%
O=C1NC(c2ccccn2)Sc2ccccc21 (stereo not shown)	cell-free assay	competition with immobilised ligand	1 µM	92%
O=C(Nc1c[nH]nc1C(=O)NC1CCNCC1)c1cc(F)cc(F)c1	binding	competition with immobilised ligand	1 µM	100%
F[C@@H]1CCN(c2nccc(-c3cnn4ncccc34)n2)C1	binding		1 µM	88%
NS(=O)(=O)c1cc(NC(=O)C2(c3ccccc3Cl)CC2)ccc1Oc1cccc(Cl)c1	cell-free assay	competition with immobilised ligand	1 µM	74%
c1cnn2ncc(-c3ccnc(N4CCC45COC5)n3)c2c1	binding		1 µM	78%
O=C(c1ccc(Nc2ncc(Cl)c(-c3cc4ccccc4s3)n2)cc1)N1CCC(N2CCCC2)CC1	binding	competition with immobilised ligand	1 µM	90%
